Experimental data published in ChEMBL document CHEMBL1139111, “Structure-activity relationship studies on quorum sensing ComX(RO-E-2) pheromone” (Bioorg Med Chem Lett, 2007).
*1 amine or outer side, *2 acyl side, *3 side chain or, on linkers, in order; H or OH if unused. Where a SMILES comes first, the peptide text is derived from it. [ ]: non-standard residue; d: D form. X1 = CC(C)=CCC/C(C)=C\C[C@@]12c3ccccc3N[C@@H]1N([*:1])C[C@@H]2C(=O)[*:2]

Legend:
Bacillus subtilis = experiment: Activity at beta-galactosidase in Bacillus subtilis relative to ComXRO-E-2; design: concentration or dose not given beside the values
Method in brief: (§1)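 B. subtilis tester strain carrying an srfA-lacZ fusion that responds to added pheromone. Overnight culture diluted 100-fold, added to sample solution, incubated 37 °C, 5 h, 150 rpm. β-Galactosidase measured with o-nitrophenyl-β-D-galactopyranoside at 30 °C, read at 420 nm. Analogs tested at concentrations up to 300 nM.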

[1] = Activity at beta-galactosidase in Bacillus subtilis; method in brief: as §1

Activity (Bacillus subtilis) [%]	EC50 [1] [µM]	Structure (SMILES)
80	0.02	CC[C@H](C)[C@H](N)C(=O)N[C@@H](Cc1ccccc1)C(=O)N1C[C@H](C(=O)N[C@@H](CCC(=O)O)C(=O)O)[C@]2(C/C=C(/C)CCC=C(C)C)c3ccccc3N[C@H]12
100	0.003	CC[C@H](C)[C@H](NC(=O)[C@@H](C)N)C(=O)N[C@@H](Cc1ccccc1)C(=O)N1C[C@H](C(=O)N[C@@H](CCC(=O)O)C(=O)N[C@@H](CCC(N)=O)C(=O)O)[C@]2(C/C=C(/C)CCC=C(C)C)c3ccccc3N[C@H]12
15	> 0.3	CC(C)=CCC/C(C)=C\C[C@@]12c3ccccc3N[C@@H]1NC[C@@H]2C(=O)N[C@@H](CCC(=O)O)C(=O)N[C@@H](CCC(N)=O)C(=O)O
55	0.16	CC[C@H](C)[C@H](N)C(=O)N[C@@H](Cc1ccccc1)C(=O)N1C[C@H](C(=O)O)[C@]2(C/C=C(/C)CCC=C(C)C)c3ccccc3N[C@H]12
70	0.008	CC(C)=CCC/C(C)=C\C[C@@]12c3ccccc3N[C@@H]1N(C(=O)[C@@H](N)Cc1ccccc1)C[C@@H]2C(=O)N[C@@H](CCC(=O)O)C(=O)N[C@@H](CCC(N)=O)C(=O)O
60	0.02	CC(C)=CCC/C(C)=C\C[C@@]12c3ccccc3N[C@@H]1N(C(=O)[C@@H](N)Cc1ccccc1)C[C@@H]2C(=O)N[C@@H](CCC(=O)O)C(=O)O
60	0.13	CC[C@H](C)[C@H](NC(=O)CN)C(=O)N[C@@H](Cc1ccccc1)C(=O)N1C[C@H](C(=O)O)[C@]2(C/C=C(/C)CCC=C(C)C)c3ccccc3N[C@H]12
100	0.001	CC[C@H](C)[C@H](NC(=O)CNC(=O)[C@H](C)N)C(=O)N[C@@H](Cc1ccccc1)C(=O)N1C[C@H](C(=O)N[C@@H](CCC(=O)O)C(=O)N[C@@H](CCC(N)=O)C(=O)O)[C@]2(C/C=C(/C)CCC=C(C)C)c3ccccc3N[C@H]12 (H-AGIF[X1]EQ-OH)
95	0.01	CC(C)=CCC/C(C)=C\C[C@@]12c3ccccc3N[C@@H]1N(C(=O)[C@H](Cc1ccccc1)NC(=O)[C@H](C)NC(=O)CN)C[C@@H]2C(=O)N[C@@H](CCC(=O)O)C(=O)N[C@@H](CCC(N)=O)C(=O)O (H-GAF[X1]EQ-OH)
90	0.02	CC[C@H](C)[C@H](NC(=O)CN)C(=O)N[C@@H](C)C(=O)N1C[C@H](C(=O)N[C@@H](CCC(=O)O)C(=O)N[C@@H](CCC(N)=O)C(=O)O)[C@]2(C/C=C(/C)CCC=C(C)C)c3ccccc3N[C@H]12 (H-GIA[X1]EQ-OH)
100	0.003	CC[C@H](C)[C@H](NC(=O)CN)C(=O)N[C@@H](Cc1ccccc1)C(=O)N1C[C@H](C(=O)N[C@@H](C)C(=O)N[C@@H](CCC(N)=O)C(=O)O)[C@]2(C/C=C(/C)CCC=C(C)C)c3ccccc3N[C@H]12 (H-GIF[X1]AQ-OH)
80	0.02	CC[C@H](C)[C@H](NC(=O)CN)C(=O)N[C@@H](Cc1ccccc1)C(=O)N1C[C@H](C(=O)N[C@@H](CCC(=O)O)C(=O)O)[C@]2(C/C=C(/C)CCC=C(C)C)c3ccccc3N[C@H]12 (H-GIF[X1]E-OH)
95	0.02	CC[C@H](C)[C@H](NC(=O)CN)C(=O)N[C@@H](Cc1ccccc1)C(=O)N1C[C@H](C(=O)N[C@@H](CCC(=O)O)C(=O)N[C@@H](C)C(=O)O)[C@]2(C/C=C(/C)CCC=C(C)C)c3ccccc3N[C@H]12 (H-GIF[X1]EA-OH)
100	0.001	CC[C@H](C)[C@H](NC(=O)CN)C(=O)N[C@@H](Cc1ccccc1)C(=O)N1C[C@H](C(=O)N[C@@H](CCC(=O)O)C(=O)N[C@@H](CCC(N)=O)C(=O)O)[C@]2(C/C=C(/C)CCC=C(C)C)c3ccccc3N[C@H]12 (H-GIF[X1]EQ-OH)
100	0.006	CC[C@H](C)[C@H](N)C(=O)N[C@@H](Cc1ccccc1)C(=O)N1C[C@H](C(=O)N[C@@H](CCC(=O)O)C(=O)N[C@@H](CCC(N)=O)C(=O)O)[C@]2(C/C=C(/C)CCC=C(C)C)c3ccccc3N[C@H]12 (H-IF[X1]EQ-OH)
